Assay results published in publication PMC9371903 (Nucleic Acids Research, 2022).

Tests used:
[1] = tested on: PML-NBs in IMR90 normal human fibroblasts (control vector or activated RAS); test: PML-NB formation by anti-PML immunofluorescence; format: cell-based; settings: 24h treatment, 5 μM pyrithione
Outline: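 IMR90 fibroblasts in pyruvate-free DMEM with 10% FBS and 1% penicillin/streptomycin, transduced with retroviral pBABE control or pBABE-RAS-V12. On day 6, plated on coverslips and treated next day for 24 h with vehicle, 5 μM pyrithione or 1 μM TPEN. Cells fixed in 4% PFA, permeabilised with 0.4% Triton X-100 and 0.1 M glycine, then blocked in 3% BSA. Anti-PML (1/250, overnight, 4°C), Alexa 568 secondary, DAPI. PML-NBs per cell and PML-NBs >1 μm counted.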

[2] = target: SUMO1 (residues 2–97 of human SUMO1 with a C52A substitution) (Homo sapiens, UniProt P63165, C52A); test: ITC binding to SUMO1
[3] = target: ΔN-SUMO1 (residues 17–97 of human SUMO1) (Homo sapiens, UniProt P63165, C52A); test: ITC binding to ΔN-SUMO1; settings: ΔN-SUMO1, 20 mM Tris–HCl pH 7.4, 25°C
[4] = target: SUMO2 (residues 2-93 of human SUMO2 with a C48A substitution) (human, UniProt P61956 2-93, C48A); test: ITC
Chain of SUMO2 (residues 2-93 of human SUMO2 with a C48A substitution) (P61956 2-93 C48A): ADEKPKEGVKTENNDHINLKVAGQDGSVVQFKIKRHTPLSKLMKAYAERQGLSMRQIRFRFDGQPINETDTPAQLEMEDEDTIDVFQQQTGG

[5] = target: ΔN-SUMO2 (residues 14-93) (human, UniProt P61956 14-93, C48A); test: ITC
Chain of ΔN-SUMO2 (residues 14-93) (P61956 14-93 C48A): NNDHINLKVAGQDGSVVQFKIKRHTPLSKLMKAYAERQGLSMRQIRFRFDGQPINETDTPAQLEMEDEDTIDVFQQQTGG

[6] = target: UBC9 (residues 2-158 of human UBC9) (human, UniProt P63279 2-158); test: ITC
Chain of UBC9 (residues 2-158 of human UBC9) (P63279 2-158): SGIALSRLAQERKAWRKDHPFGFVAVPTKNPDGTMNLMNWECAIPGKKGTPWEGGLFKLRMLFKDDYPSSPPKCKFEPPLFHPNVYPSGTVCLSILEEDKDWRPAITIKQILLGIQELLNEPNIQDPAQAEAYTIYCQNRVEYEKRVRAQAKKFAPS

## [O-][n+]1ccccc1S [pyrithione]
[1]; Ras-expressing (senescent) IMR90 cells
  formation of PML-NBs: induces significantly the formation of PML-NBs
[1]; vector-control IMR90 cells
  formation of PML-NBs: only a marginal increase

## UBC9: residues 2–158 of human UBC9; E2 SUMO conjugating enzyme
[2]; ITC, SUMO1, 20 mM Tris–HCl pH 7.4, 25°C
  Kd: 29 ± 11 nM
[2]; ratio of ITC KD values, 20 mM Tris–HCl pH 7.4
  fold stronger binding to SUMO1 in comparison to ΔN-SUMO1: roughly 2.5 fold
[3]
  Kd: 73 ± 15 nM

B1: Daxx-SIM-2SD (Daxx-SIM with S/D substitutions at positions 737 and 739) (peptide)
peptide: YKTSVATQADPEEIIVLDDDD
[4]
  Kd: 1000 ± 100 nM
[5]
  Kd: 510 ± 110 nM

B2: ΔN-SUMO1 (residues 17-97 of human SUMO1) (domain or fragment, UniProt P63165 17-97, looked up)
chain: KEGEYIKLKVIGQDSSEIHFKVKMTTHLKKLKESYAQRQGVPMNSLRFLFEGQRIADNHTPKELGMEEEDVIEVYQEQTGG
[6]
  Kd: 73 ± 15 nM
